Results gathered from unrelated publications.
Cell line: MDA-MB-435
Observed: cell growth or viability

SMILES	assay	conditions	measurement	result
COc1ccc(-c2ccc(-c3ccc(C(=N)N)nc3)s2)cc1Cl	SRB	–	GI50	1730 nM
O=C1NCCc2[nH]c(-c3ccncc3)cc21	–	–	IC50	> 10000 nM
CCOC(=O)c1[nH]c(Br)c(-c2ccc(Cl)cc2)c1Br	SRB	–	IC50	919 nM
COc1cc(Nc2nccc(-c3cnn4nc(OC)ccc34)n2)cc(C(F)(F)F)c1	ATP luminescence	–	IC50	130 nM
COc1ccc(N(C)c2nc(C)nc3c2C[C@@H](C)C3)cc1 (racemic)	SRB	–	IC50	17 nM
COc1ccc(C(=O)/C=C/c2cccc3ccccc23)cc1S(N)(=O)=O	SRB	10 µM	inhibition	95%
COc1ccc(-c2ccc(-c3ccc(C(=N)N)nc3)s2)cc1	SRB	–	GI50	1730 nM
CCOC(=O)c1[nH]c(Br)c(-c2ccc3c(c2)OCO3)c1Br	SRB	–	IC50	1800 nM
COc1ccc(C(=O)/C=C/c2cccnc2)cc1S(N)(=O)=O	SRB	10 µM	inhibition	26%
O=C1CCC2(Oc3cccc4cccc(c34)O2)c2c(O)ccc(O)c21	resazurin	72 h	IC50	> 25000 nM
COc1ccccc1/C=C/C(=O)c1ccc(OC)c(S(N)(=O)=O)c1	SRB	10 µM	inhibition	73%
CCOC(=O)c1[nH]c(Br)c(-c2ccc(OC)cc2)c1Br	SRB	–	IC50	843 nM
COc1ccc(C(=O)/C=C/c2ccc3ccccc3c2)cc1S(N)(=O)=O	SRB	10 µM	inhibition	98%
CCOC(=O)c1[nH]c(Br)c(-c2ccc(OC)c(F)c2)c1Br	SRB	–	IC50	539 nM
